In ChEMBL document CHEMBL4414601 (J Med Chem, 2019):
Values after ≈ are worked out from the molar mass of the structure shown.

How the values were obtained:
[1] = Aqueous solubility of compound; settings: buffer
Plasmodium falciparum = experiment: Antiplasmodial activity against Plasmodium falciparum 3D7A erythrocytic stage assessed as reduction in [3H]hypoxanthine incorporation preincubated for 24 hrs followed by [3H]hypoxanthine addition and measured after 24 hrs by microbeta scintillation counting method; type: functional, organism-based
In short: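 Nine threefold serial dilutions from 5 μM top concentration. Incubated 24 h at 37 °C under 5% CO2/5% O2/90% N2, then 0.2 μCi [3H]-hypoxanthine per well for another 24 h. Cells harvested on glass fibre filters and counted. Data normalized to compound-free parasitized RBCs; IC50 fitted.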

L929 = experiment: Cytotoxicity against mouse L929 cells assessed as reduction in viability by dual luciferase reporter gene assay; type: ADME, cell-based
[2] = Permeability of compound by PAMPA
[3] = Lipophilicity, LogD of compound by reverse phase HPLC analysis

Row | Compound | solubility [1] [µM] | EC50 (Plasmodium falciparum) [µM] | EC50 (L929) [µM] | Papp [2] [×10⁻⁶ cm/s] | chromatographic logD [3]
1 | CN(C)C(CNc1nccc(-c2sc(C3CCNCC3)nc2-c2ccc(F)cc2)n1)C1CC1 (stereo not given) | 514 (≈ 240 µg/mL) | 2.35 | 12 | 3.4 | 1.68
2 | Fc1ccc(-c2nc(C3CCNCC3)sc2-c2ccnc(N3CCC(CN4CCOCC4)CC3)n2)cc1 | 355 (≈ 186 µg/mL) | > 5 | 12.9 | 38 | 3.75
3 | CCCS(=O)(=O)Nc1nc(-c2ccc(F)cc2)c(-c2ccnc(Nc3ccc(N4CCNCC4)cc3)n2)s1 | – | 4.86 | 100 | – | 2.5
4 | Fc1ccc(-c2nc(C3CCNCC3)sc2-c2ccnc(Nc3ccccn3)n2)cc1 | 56 (≈ 24.2 µg/mL) | 2.41 | 6.2 | 33 | 2.96
5 | Fc1ccc(-c2nc(C3CCNCC3)sc2-c2ccnc(NCCN3CCCC3)n2)cc1 | 297 (≈ 134 µg/mL) | 3.19 | 38 | 1 | 1.13
6 | Cc1nnc(Nc2nccc(-c3sc(C4CCNCC4)nc3-c3ccc(F)cc3)n2)s1 | 74 (≈ 33.6 µg/mL) | 4.44 | 4.4 | 8 | 2.02
7 | c1cc(Nc2nccc(-c3sc(C4CCNCC4)nc3C3CC3)n2)ncn1 | 139 (≈ 52.7 µg/mL) | 3.45 | 43.7 | 18 | 1.71
8 | Fc1ccc(-c2nc(C3CCNCC3)sc2-c2ccnc(N3CCCC3)n2)cc1 | 374 (≈ 153 µg/mL) | > 5 | 13.8 | 46 | 3.71
9 | CCc1cc(Nc2nccc(-c3sc(C4CCNCC4)nc3-c3ccc(F)cc3)n2)nc(C)c1F | 17 (≈ 8.37 µg/mL) | 2.9 | 4.3 | – | 4.92
10 | CCOC(=O)N1CCC(c2nc(-c3ccc(F)cc3)c(-c3ccnc(Nc4ccc(N5CCN(C)CC5)cc4)n3)s2)CC1 | 23 (≈ 13.8 µg/mL) | > 5 | 6.5 | 41 | 6.66
11 | OC1CCN(c2nccc(-c3sc(C4CCNCC4)nc3-c3ccc(F)cc3)n2)C1 (stereo not given) | 273 (≈ 116 µg/mL) | > 5 | 72.4 | 6.5 | 1.92
12 | O[C@H]1CC[C@H](Nc2nccc(-c3sc(C4CCNCC4)nc3-c3ccc(F)cc3)n2)CC1 | 287 (≈ 130 µg/mL) | > 5 | 27.5 | 5.5 | 2.12
13 | O=S(=O)(Nc1nc(-c2ccc(F)cc2)c(-c2ccnc(Nc3ccc(N4CCNCC4)cc3)n2)s1)C1CCNCC1 | – | > 5 | 74.1 | 3 | 1.34
14 | Cc1nc(Nc2nccc(-c3sc(C4CCNCC4)nc3-c3ccc(F)cc3)n2)cc(C2CCC2)c1F | 7 (≈ 3.63 µg/mL) | > 5 | 18.6 | – | 5.52
15 | Oc1cc(Nc2nccc(-c3sc(C4CCNCC4)nc3-c3ccc(F)cc3)n2)ccn1 | – | 3.47 | 100 | 2 | 1.64
16 | Nc1nc(-c2ccc(F)cc2)c(-c2ccnc(Nc3ccc(N4CCOCC4)cc3)n2)s1 | 26 (≈ 11.7 µg/mL) | – | 19.5 | 3 | 4.61
17 | COc1cc(Nc2nccc(-c3sc(C4CCNCC4)nc3-c3ccc(F)cc3)n2)cc(C)n1 | – | 0.38 | 1.2 | 19 | 3.36
18 | Fc1ccc(-c2nc(C3CCNCC3)sc2-c2ccnc(NCCN3CCOCC3)n2)cc1 | 408 (≈ 191 µg/mL) | > 5 | – | 17 | 2.02
19 | O=C(Nc1nc(-c2ccc(F)cc2)c(-c2ccnc(Nc3ccc(N4CCNCC4)cc3)n2)s1)C1CC1 | – | > 5 | 25.7 | 2 | 2.53
